Measurements: article PMC4180220 (Drug metabolism letters, 2012)
Entries after “also recorded” stand apart in the source; their conditions may differ. Where two headings read alike, the source gives them in different places.

Key:
Format in all cases: biochemical
human P450 2A6 = molecular target: T1, human P450 2A6 (Homo sapiens, UniProt P11509); assay: Coumarin 7-hydroxylation inhibition assay
T1 sequence (P11509 1-494): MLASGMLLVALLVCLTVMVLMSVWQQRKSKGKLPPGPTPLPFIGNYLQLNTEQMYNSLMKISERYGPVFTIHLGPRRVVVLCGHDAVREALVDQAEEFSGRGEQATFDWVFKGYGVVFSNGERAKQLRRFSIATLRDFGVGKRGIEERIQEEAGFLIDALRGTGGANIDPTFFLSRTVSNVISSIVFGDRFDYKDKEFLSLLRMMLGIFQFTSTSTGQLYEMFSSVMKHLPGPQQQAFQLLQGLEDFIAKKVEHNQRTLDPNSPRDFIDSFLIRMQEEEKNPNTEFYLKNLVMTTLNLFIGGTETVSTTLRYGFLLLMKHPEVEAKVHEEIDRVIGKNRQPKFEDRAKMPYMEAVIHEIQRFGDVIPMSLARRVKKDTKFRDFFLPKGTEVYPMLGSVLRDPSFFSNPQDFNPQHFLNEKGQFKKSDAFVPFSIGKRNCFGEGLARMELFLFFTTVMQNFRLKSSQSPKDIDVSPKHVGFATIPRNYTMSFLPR

P450 1A1 [1] = molecular target: T2, P450 1A1 (Homo sapiens, UniProt P04798); assay: Ethoxyresorufin O-deethylation
T2 sequence (P04798 1-512): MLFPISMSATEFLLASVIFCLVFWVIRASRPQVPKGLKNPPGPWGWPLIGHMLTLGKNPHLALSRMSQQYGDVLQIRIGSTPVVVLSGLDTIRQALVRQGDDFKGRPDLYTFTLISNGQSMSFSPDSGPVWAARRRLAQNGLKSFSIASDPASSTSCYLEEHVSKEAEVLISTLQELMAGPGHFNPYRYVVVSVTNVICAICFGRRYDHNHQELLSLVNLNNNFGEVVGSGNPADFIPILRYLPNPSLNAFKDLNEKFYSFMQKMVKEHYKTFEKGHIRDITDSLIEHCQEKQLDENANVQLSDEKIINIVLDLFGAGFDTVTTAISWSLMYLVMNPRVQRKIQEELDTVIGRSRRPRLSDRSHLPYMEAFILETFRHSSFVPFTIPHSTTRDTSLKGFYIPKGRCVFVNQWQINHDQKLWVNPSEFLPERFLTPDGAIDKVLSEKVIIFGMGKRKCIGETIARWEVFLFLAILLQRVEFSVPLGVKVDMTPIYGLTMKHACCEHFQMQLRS

human P450 1A2 = molecular target: T3, human P450 1A2 (Homo sapiens, UniProt P05177); assay: Methoxyresorufin O-demethylation
T3 sequence (P05177 1-516): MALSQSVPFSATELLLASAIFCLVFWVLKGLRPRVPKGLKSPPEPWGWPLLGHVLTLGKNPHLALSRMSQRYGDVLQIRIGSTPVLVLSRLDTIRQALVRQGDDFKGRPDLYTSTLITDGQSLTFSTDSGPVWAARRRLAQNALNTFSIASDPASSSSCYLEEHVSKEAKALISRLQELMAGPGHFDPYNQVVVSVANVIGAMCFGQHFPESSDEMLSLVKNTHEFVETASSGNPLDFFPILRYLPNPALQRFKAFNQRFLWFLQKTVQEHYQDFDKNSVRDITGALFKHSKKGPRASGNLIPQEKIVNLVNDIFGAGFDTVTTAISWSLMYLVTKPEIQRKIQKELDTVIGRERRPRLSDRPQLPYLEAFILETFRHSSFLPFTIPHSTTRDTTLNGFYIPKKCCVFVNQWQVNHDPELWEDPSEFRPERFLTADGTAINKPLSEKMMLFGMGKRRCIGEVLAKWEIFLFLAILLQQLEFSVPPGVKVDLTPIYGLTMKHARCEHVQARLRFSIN

rat P4502B1 = molecular target: T4, rat P4502B1 (Rattus norvegicus, UniProt P00176); assay: Pentoxyresorufin O-depentylation
T4 sequence (P00176 1-491): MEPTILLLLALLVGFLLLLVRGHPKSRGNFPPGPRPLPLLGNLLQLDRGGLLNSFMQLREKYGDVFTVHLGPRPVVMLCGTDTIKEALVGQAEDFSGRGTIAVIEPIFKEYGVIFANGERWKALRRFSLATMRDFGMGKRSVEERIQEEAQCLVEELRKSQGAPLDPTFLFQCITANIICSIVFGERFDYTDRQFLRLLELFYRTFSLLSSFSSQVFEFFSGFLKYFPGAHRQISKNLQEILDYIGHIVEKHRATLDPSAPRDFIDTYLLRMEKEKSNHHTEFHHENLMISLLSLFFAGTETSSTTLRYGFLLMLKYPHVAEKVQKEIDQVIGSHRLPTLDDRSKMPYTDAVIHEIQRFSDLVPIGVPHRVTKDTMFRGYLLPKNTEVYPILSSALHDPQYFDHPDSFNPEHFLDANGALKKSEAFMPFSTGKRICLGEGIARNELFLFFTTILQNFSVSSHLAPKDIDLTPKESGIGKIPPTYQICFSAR
Method in brief: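 Rat P450 2B1 supersomes (5 nM final) and resorufin pentyl ether (5 μM final) in 0.1 M potassium phosphate pH 7.6 with MgCl2; test compound in DMSO. Started with NADPH regenerating system (NADP+, glucose-6-phosphate, G6P dehydrogenase), 37°C. Resorufin fluorescence (535/585 nm) progress curves fit second-order; linear coefficient taken as activity.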

P450 1A1 [2] = molecular target: T2, P450 1A1; assay: Mechanism-based inhibition of P450 1A1; details: NADPH-dependency assay
Method in brief: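 Human P450 1A1 supersomes (5 nM final) pre-incubated 5 min at 37°C with the test compound at varied concentrations in 0.1 M potassium phosphate pH 7.6 with MgCl2, with or without NADPH regenerating system. Reaction started with resorufin ethyl ether (5 μM final) plus buffer or the regenerating system. Resorufin formation followed at 535 nm ex/585 nm em, 37°C; DMSO controls.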

[3] = read-out: IC50 2A6, human P450 2A6 supersomes, coumarin 5 μM, Dixon plot
[4] = compounds of this study, log conversion of the IC50

O=c1cc(-c2ccccc2O)oc2ccccc12 [2′-HF, reference compound]
IC50 (human P450 2A6; [3]): > 50 µM | Actual (EL) logIC50 (9-logIC50), P450 1A1 (P450 1A1 [1]; [4]): 4.7518 | Actual (EL) logIC50 (9-logIC50), P450 1A2 (human P450 1A2; [4]): 5.0273

C#CCOc1ccccc1-c1cc(=O)c2ccccc2o1 [2′-PF, 2′-flavone propargyl ether]
IC50 (human P450 2A6; [3]): > 10 µM | Inhibition of P450 2B1 (in words) (rat P4502B1): inhibited | Actual (EL) logIC50 (9-logIC50), P450 1A1 (P450 1A1 [1]; [4]): 6.2518 | Actual (EL) logIC50 (9-logIC50), P450 1A2 (human P450 1A2; [4]): 5.8894

O=c1cc(-c2cccc(O)c2)oc2ccccc12 [3′-HF, reference compound]
IC50 (human P450 2A6; [3]): > 50 µM | Actual (EL) logIC50 (9-logIC50), P450 1A1 (P450 1A1 [1]; [4]): 5.3010 | Actual (EL) logIC50 (9-logIC50), P450 1A2 (human P450 1A2; [4]): 5.0353

C#CCOc1cccc(-c2cc(=O)c3ccccc3o2)c1 [3′-PF, 3′-flavone propargyl ether]
Mechanism-based inhibition of P450 1A1 (in words) (P450 1A1 [2]): ability to cause mechanism-based inhibition; also recorded: exhibited mechanism-based inhibition | IC50 (human P450 2A6; [3]): > 10 µM | Actual (EL) logIC50 (9-logIC50), P450 1A1 (P450 1A1 [1]; [4]): 7.6990 | Actual (EL) logIC50 (9-logIC50), P450 1A2 (human P450 1A2; [4]): 6.1739

O=c1cc(-c2ccc(O)cc2)oc2ccccc12 [4′-HF, reference compound]
IC50 (human P450 2A6; [3]): > 50 µM | Actual (EL) logIC50 (9-logIC50), P450 1A1 (P450 1A1 [1]; [4]): 4.7378 | Actual (EL) logIC50 (9-logIC50), P450 1A2 (human P450 1A2; [4]): 5.1858

C#CCOc1ccc(-c2cc(=O)c3ccccc3o2)cc1 [4′-PF, 4′-flavone propargyl ether]
IC50 (human P450 2A6; [3]): > 10 µM | Actual (EL) logIC50 (9-logIC50), P450 1A1 (P450 1A1 [1]; [4]): 6.1871 | Actual (EL) logIC50 (9-logIC50), P450 1A2 (human P450 1A2; [4]): 5.8962

O=c1cc(-c2ccccc2)oc2cccc(O)c12 [Compound 5-HF, 5-hydroxy flavone, reference compound]
IC50 (human P450 2A6): > 50 µM | IC50 (rat P4502B1): > 50 µM

C#CCOc1cccc2oc(-c3ccccc3)cc(=O)c12 [Compound 5-PF, 5-flavone propargyl ether]
IC50 (human P450 2A6; [3]): > 10 µM | Actual (EL) logIC50 (9-logIC50), P450 1A1 (P450 1A1 [1]; [4]): 5.7959 | Actual (EL) logIC50 (9-logIC50), P450 1A2 (human P450 1A2; [4]): 6.4202

O=c1cc(-c2ccccc2)oc2ccc(O)cc12 [Compound 6-HF, reference compound]
IC50 (human P450 2A6; [3]): > 50 µM | Actual (EL) logIC50 (9-logIC50), P450 1A1 (P450 1A1 [1]; [4]): 4.9080 | Actual (EL) logIC50 (9-logIC50), P450 1A2 (human P450 1A2; [4]): 5.1599

C#CCOc1ccc2oc(-c3ccccc3)cc(=O)c2c1 [Compound 6-PF, 6-flavone propargyl ether]
IC50 (human P450 2A6; [3]): > 10 µM | Actual (EL) logIC50 (9-logIC50), P450 1A1 (P450 1A1 [1]; [4]): 6.4318

C#CCOc1ccc2c(c1)C(=O)CC(c1ccccc1)O2 (centres unmarked) [Compound 6-PFN, 6-flavanone propargyl ether]
IC50 (human P450 2A6): > 10 µM | Inhibition of P450 2B1 (in words) (rat P4502B1): inhibited | Actual (EL) logIC50 (9-logIC50), P450 1A1 (P450 1A1 [1]): 5.2388 | IC50 (P450 1A1 [1]): 5.77 µM | IC50 (human P450 1A2): > 10 µM | Inhibition of P450 1A2 (in words) (human P450 1A2): did not show inhibition

O=c1cc(-c2ccccc2)oc2cc(O)ccc12 [Compound 7-HF, 7-hydroxy flavone, reference compound]
Mechanism-based inhibition of P450 1A1 (in words) (P450 1A1 [2]): exhibited mechanism-based inhibition | IC50 (human P450 2A6): > 50 µM | IC50 (rat P4502B1): > 50 µM | IC50 (P450 1A1 [1]): 6.79 µM | IC50 (human P450 1A2): 2.55 µM

C#CCOc1ccc2c(=O)cc(-c3ccccc3)oc2c1 [Compound 7-PF, 7-flavone propargyl ether]
IC50 (human P450 2A6; [3]): > 10 µM

C#CCOc1ccc2c(c1)OC(c1ccccc1)CC2=O (centres unmarked) [Compound 7-PFN, 7-flavanone propargyl ether]
IC50 (human P450 2A6): > 10 µM | Actual (EL) logIC50 (9-logIC50), P450 1A1 (P450 1A1 [1]): 5.2233 | IC50 (P450 1A1 [1]): 5.98 µM | Actual (EL) logIC50 (9-logIC50), P450 1A2 (human P450 1A2): 6.0132 | IC50 (human P450 1A2): 0.97 µM
